Measured values gathered from unrelated publications.
Each line is one published result; the experiments were not run side by side.

| SMILES | system | setting | Cmax |
| --- | --- | --- | --- |
| Cc1ccc(NC(=O)c2ccc(CN3CCN(C)CC3)cc2)cc1Nc1nccc(-c2cncc(-c3oncc3C)c2)n1 | male C57BL/6 mouse, plasma | oral, 100 mg/kg/day | 5060 ng/mL |
| CNCCN(C)c1cc(C#N)cc(CCc2cc(C)cc(N)n2)c1 | male BALB/c mouse, brain | oral, 10 mg/kg | 39.3 ng/g |
| COc1cc2c(Nc3ccc(Cl)c(Cl)c3F)ncnc2cc1OC[C@@H]1C[C@@H]2CN(C)C[C@@H]2C1 | FVB mouse, plasma | oral, 70 mg/kg, single dose | 3780 ng/mL |
| CCN1CCN(Cc2cc(NC(=O)c3ccc(C)c(-c4ccc5nc(NC(=O)C6CC6)cn5n4)c3)cc(C(F)(F)F)c2)CC1 | Swiss mouse, plasma | intraperitoneal, 3 mg/kg | 340 ng/mL |
| COc1ccc2nc(-c3ccccn3)c(N(C)c3ccc(F)cc3)n2c1 | male CD-1 mouse, plasma | oral, 50 mg/kg, fasted | 1440 ng/mL |
| COc1nc(-c2cc(C)c(N[C@@H](C)c3ccc(F)cc3)nn2)ccc1-n1cnc(C)c1 | male CD-1 mouse, plasma | oral, 5 mg/kg, single dose | 1530 ng/mL |
| Nc1nc(-c2ccccc2)nc2[nH]nc(Nc3ccc(C(F)(F)F)cc3)c12 | mouse, plasma | oral, 100 mg/kg | 1250 ng/mL |
| CC(C)(O)c1cn(-c2ccc(-c3cccc(S(C)(=O)=O)c3)cc2)c(C(C)(C)c2ccccc2Cl)n1 | male C57BL/6 mouse, serum | oral, 10 mg/kg | 15 µM |
| Cc1c(C(=O)NN2CCCCC2)nn(-c2ccc(Cl)cc2Cl)c1-c1ccc(Cl)cc1 | mouse, plasma | oral, 20 µmol/kg, single dose | 1.05 µM |
| CS(=O)(=O)CCNCc1ccc(-c2ccc3ncnc(Nc4ccc(OCc5cccc(F)c5)c(Cl)c4)c3c2)o1 | nude mouse, plasma | oral, 100 mg/kg, single dose | 15200 ng/mL |
| CN1C(=O)c2ccccc2[S@+]([O-])c2ccc(C(=O)NCCc3cccs3)cc21 | male C57BL/6 mouse, brain | intraperitoneal, 30 mg/kg, single dose | 1720 ng/g |
| CC(C)(C)c1ccc(O)c(CN(Cc2cc(C(C)(C)C)ccc2O)C2CCC(NC(N)=O)CC2)c1 (stereo not shown) | male C57BL/6 mouse, plasma | oral, 10 mg/kg, single dose | 1020 ng/mL |
| Cc1ccc2cncc(N3CCc4c(cc(Cn5ccnc5)cc4-c4cn(C)nc4C(F)(F)F)C3=O)c2c1 | male CD-1 mouse, plasma | oral, 50 mg/kg | 6580 ng/mL |
| CN1CCC[C@H](CN2c3ccccc3Sc3ccccc32)C1.Cl | mouse, plasma | oral, 64 mg/kg, single dose | 1180 ng/mL |
| CCc1cc(OC)c2nccc(N3CCc4c(cc(Cn5ccnc5)cc4-c4cn(C)nc4C(F)(F)F)C3=O)c2c1 | male CD-1 mouse, plasma | oral, 150 mg/kg | 35200 ng/mL |
| Cc1cc(Nc2ccc(S(F)(F)(F)(F)F)cc2)n2ccnc2n1 | male Swiss mouse, plasma | oral, 100 mg/kg, single dose | 29 µM |
| Cc1noc([C@H](Cc2c[nH]cn2)NC(=O)CN(CCCc2ccccc2)CC(=O)O)n1 | male C57BL/6 mouse, plasma | intraperitoneal, 30 mg/kg | 5800 ng/mL |
| CCOc1ccc(Cc2cc([C@@H]3O[C@H](CO)[C@@H](O)[C@H](O)[C@H]3O)ccc2Cl)cc1 | male C57BL/6 mouse, plasma | oral, 1 mg/kg | 207 ng/mL |
| COc1ccc([C@@]23Oc4cc(OC)cc(OC)c4[C@]2(O)[C@H](O)[C@H](C(=O)N(C)C)[C@H]3c2ccccc2)cc1 | mouse, plasma | intraperitoneal, 5 mg/kg | ~4 µM |
